The source made the active and inactive calls. The rule behind the calls is not given here. Residues, ends and D or L forms follow the SMILES beside them.
Columns and labels:
[1] = Binding affinity to amyloid beta (1 to 42) Try residue at position 20 assessed as change in fluorescence intensity
In short: (§1)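 Aβ42 or Y-substituted analogue (5 μM final) mixed with tetrapeptide (50 μM final), HFIP-pretreated, dissolved in 60 mM NaOH (10% of volume) then diluted in 10 mM sodium phosphate pH 7.4. Spun 5,000 g 1 min, concentration confirmed post facto by AAA. Excitation 280 nm, emission 290–400 nm, 22°C, ≥10 scans of ~1 min right after preparation. Buffer subtracted, area under curve normalized to peptide alone. Four independent experiments, mean ± SEM.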

PC-12 [2] = experiment: Neuroprotective activity in rat PC12 cells assessed as inhibition of staurosporine-induced cell death after 24 hrs by MTT assay
[3] = Binding affinity to wild type amyloid beta (1 to 42) assessed as change in fluorescence intensity; in short: as §1
PC-12 [4] = experiment: Neuroprotective activity in rat PC12 cells assessed as inhibition of amyloid-beta (1 to 42)-induced cell death after 24 hrs by MTT assay; format: functional, cell-based; conditions: for IC50: PC-12, 24 h
In short: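 NGF-differentiated PC-12 cells (100 ng/mL, 48 h) were given 10 μM Aβ42 plus peptide at 1:1, 1:2, 1:5 and 1:10 ratios for 24 h, and read by MTT. Viability was scaled to 1 μM staurosporine full kill (100% loss), with NaOH-matched vehicle and medium as negative controls. IC50 from dose–response, ≥3 independent experiments × 6 replicates, mean ± SEM.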

PC-12 [5] = experiment: Neuroprotective activity in rat PC12 cells assessed as inhibition of staurosporine-induced cell death after 24 hrs by MTT assay; format: functional, cell-based
In short: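 Differentiated PC-12 cells (NGF 100 ng/mL, 48 h) exposed to 0.2 μM staurosporine, with or without varying tetrapeptide concentrations, for 24 h. Viability was read by MTT. Mean ± SEM, ≥3 independent experiments with 5 replicates per point.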

[6] = Binding affinity to amyloid beta (1 to 42) Try residue at position 1 assessed as change in fluorescence intensity using C-terminus acetylated compound
In short: (§2)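 HFIP-pretreated Aβ42 or its Y-substituted analogue (5 μM nominal) was mixed with tetrapeptide (50 μM nominal), taken up in 60 mM NaOH (10% of volume), then diluted with 10 mM sodium phosphate pH 7.4 and spun briefly. Exact concentrations were set afterwards by AAA. Read-out: excitation 280 nm, emission 290–400 nm at 22°C, ≥10 immediate scans. Buffer-subtracted area per micromole was normalized to the analogue alone. Four independent experiments.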

[7] = Binding affinity to amyloid beta (1 to 42) Try residue at position 1 assessed as change in fluorescence intensity; in short: as §2
[8] = Binding affinity to amyloid beta (1 to 42) assessed as change in fluorescence intensity using C-terminus acetylated compound; in short: as §2
PC-12 [9] = experiment: Neuroprotective activity in rat PC12 cells assessed as inhibition of alamethicin-induced cell death after 24 hrs by MTT assay; format: functional, cell-based
In short: (§3)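 NGF-differentiated PC-12 cells (100 ng/mL, 48 h) treated 24 h with α-synuclein (15 μM) or alamethicin (4 μM), alone or with a range of tetrapeptide concentrations. MTT read-out. Mean ± SEM of ≥3 independent experiments, 5 replicates per point.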

PC-12 [10] = experiment: Neuroprotective activity in rat PC12 cells assessed as inhibition of alpha-synuclein-induced cell death after 24 hrs by MTT assay; format: functional, cell-based; in short: as §3
[11] = Binding affinity to amyloid beta (1 to 42) Try residue at position 1 assessed as change in fluorescence intensity using N-terminus amidated compound; in short: as §2
[12] = Binding affinity to amyloid beta (1 to 42) Try residue at position 30 assessed as change in fluorescence intensity; in short: as §1
[13] = Binding affinity to amyloid beta (1 to 42) Try residue at position 30 assessed as change in fluorescence intensity using N-terminus amidated compound; in short: as §2
[14] = Binding affinity to amyloid beta (1 to 42) Try residue at position 42 assessed as change in fluorescence intensity; in short: as §1
[15] = Cytotoxicity against rat PC12 cells assessed as cell viability at 1 uM after 24 hrs by MTT assay; format: cell-based, PC-12; conditions: read-out: Activity
PC-12 [16] = experiment: Neuroprotective activity in rat PC12 cells assessed as inhibition of amyloid-beta (1 to 42)-induced cell death after 24 hrs by LDH release assay; format: functional, cell-based; conditions: PC-12, 24 h
In short: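 PC-12 cells were differentiated with NGF (100 ng/mL, 48 h), then exposed to Aβ42 alone or Aβ42:peptide mixtures at 1:1, 1:2, 1:5 and 1:10 ratios. Cell death was measured by LDH release (membrane integrity kit). IC50 was taken from the dose–response, ≥3 independent experiments with 6 replicates each, mean ± SEM.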

For CC[C@H](C)[C@H](NC(=O)[C@@H](NC(=O)[C@@H](N)C(C)C)C(C)C)C(=O)N[C@@H](C)C(=O)O, the Activity [1] was “inactive”, the Activity (PC-12 [2]) was “inactive” and the Activity [3] was “inactive”. For the same compound, the Activity (PC-12 [4]) was “Dose-dependent effect”, the IC50 (PC-12 [4]) was 21 µM and the Activity (PC-12 [5]) was “inactive”. For the same compound, the Flu intensity [6] was 48%, the Flu intensity [7] was 117% and the Flu intensity [8] was 19%. For the same compound, the Activity (PC-12 [9]) was “inactive”, the Activity (PC-12 [10]) was “inactive” and the Flu intensity [11] was 62%. The Activity [12] was “inactive”, the Flu intensity [13] was 24% and the Activity [14] was “inactive”.
In the case of CN[C@@H]1C[C@H]2O[C@@](C)([C@@H]1OC)n1c3ccccc3c3c4c(c5c6ccccc6n2c5c31)C(=O)NC4 [STAUROSPORINE], the viability at 24 h, 1 µM [15] is reported as 100%.
With CC[C@H](C)[C@H](NC(=O)[C@@H](NC(=O)[C@@H](N)C(C)C)C(C)C)C(=O)N[C@@H](C)C(N)=O (H-VVIA-NH2) the Activity (PC-12 [4]) was “Dose-dependent effect”, the IC50 (PC-12 [4]) was 28 µM and the IC50 (PC-12 [16]) was 30 µM.
For CC[C@H](C)[C@H](NC(=O)[C@H](C)N)C(=O)N[C@H](C(=O)N[C@H](C(N)=O)C(C)C)C(C)C (H-AIVV-NH2), the Activity (PC-12 [4]) was “Dose-dependent effect”.
With CC[C@H](C)[C@H](NC(=O)[C@H](C)N)C(=O)N[C@H](C(=O)N[C@H](C(=O)O)C(C)C)C(C)C (H-AIVV-OH) the Activity (PC-12 [4]) was “Dose-dependent effect”.
With CC[C@H](C)[C@H](NC(=O)[C@H](C)NC(=O)[C@@H](N)C(C)C)C(=O)N[C@@H](C)C(=O)O (H-VAIA-OH) the Activity (PC-12 [4]) was “Dose-dependent effect”, the IC50 (PC-12 [4]) was 15 µM and the IC50 (PC-12 [16]) was 14 µM.
With CC[C@H](C)[C@H](NC(=O)[C@@H](NC(=O)[C@H](C)N)C(C)C)C(=O)N[C@@H](C)C(=O)O (H-AVIA-OH) the Activity (PC-12 [4]) was “Dose-dependent effect”, the IC50 (PC-12 [4]) was 53 µM and the IC50 (PC-12 [16]) was 22 µM.

Reference: ChEMBL document CHEMBL1926517, “C-terminal tetrapeptides inhibit Aβ42-induced neurotoxicity primarily through specific interaction at the N-terminus of Aβ42” (J Med Chem, 2011)
